pKd: −log10 of the molar value. Activity calls are given as the source filed them. The calls are words filed in the database; no cut-off is given here.
Key:
[1] = Binding affinity to HP duplex DNA 1 (unknown origin) containing c-Myc P2 promoter sequence incubated for 12 hrs at 37 degC in presence of 50 mM pH 7.2 HEPES buffer containing 10 mM MgCl2, 100 mM NaCl and 10% sucrose
[2] = Binding affinity to fluorescently-labeled HP duplex DNA 2 (unknown origin) containing HIV2 nef gene assessed as formation of stable triplexes at 40 uM in presence of 40 uM RNA 1 (5'-CACCACCACCACC-3') by gel mobility shift assay
[3] = (§1) Binding affinity to fluorescently-labeled mismatched HP duplex DNA 8 (unknown origin) containing HIV2 nef gene assessed as formation of stable triplexes at 100 uM incubated for 12 hrs at 37 degC in presence of 50 mM pH 7.2 HEPES buffer containing 10 mM MgCl2, 100 mM NaCl and 10% sucrose by gel mobility shift assay
Summary of the method: (§2)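 Triplex formation by gel shift. Oligonucleotide at 100 µM was mixed with fluorescently labeled hairpin duplex at 40 nM in 50 mM HEPES (pH 7.2), 10 mM MgCl2, 100 mM NaCl and 10% sucrose for 12 h at 37 °C. Complexes were resolved on a 15% nondenaturing polyacrylamide gel.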

[4] = as §1, with “fluorescently-labeled” for “fluorescently-labeled mismatched”, “2” for “8”; summary of the method: as §2
[5] = as §1, with “4” for “8”; summary of the method: as §2
[6] = Binding affinity to HP duplex DNA 2 (unknown origin) containing HIV2 nef gene sequence incubated for 12 hrs at 37 degC in presence of 50 mM pH 7.2 HEPES buffer containing 10 mM MgCl2, 100 mM NaCl and 10% sucrose
Summary of the method: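 Oligonucleotide binding to a 5'-FAM-labeled hairpin duplex bearing the HIV2 nef sequence. Incubation was 12 h at 37 °C in 50 mM HEPES (pH 7.2) with 10 mM MgCl2, 100 mM NaCl and 10% sucrose. Kd reported in µM.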

[7] = as §1, with “6” for “8”; summary of the method: as §2
[8] = as §1, with “5” for “8”; summary of the method: as §2
[9] = Binding affinity to HP duplex DNA 2 (unknown origin) containing HIV2 nef gene sequence incubated for 12 hrs at 37 degC in presence of 50 mM pH 7.2 HEPES buffer containing 10 mM MgCl2, 100 mM KCl and 10% sucrose
[10] = as §1, with “3” for “8”; summary of the method: as §2
[11] = as §1, with “7” for “8”; summary of the method: as §2
[12] = Binding affinity to fluorescently-labeled HP duplex DNA 2 (unknown origin) containing HIV2 nef gene assessed as formation of stable triplexes at 40 uM by gel mobility shift assay

| pKd [1] | Activity [2] | pKd [3] | Activity [4] | Activity [5] | pKd [6] | Activity [7] | Activity [8] | pKd [9] | Activity [10] | Activity [11] | Activity [12] | Compound |
| --- | --- | --- | --- | --- | --- | --- | --- | --- | --- | --- | --- | --- |
| 6.17 |  |  |  |  |  |  |  |  |  |  |  | Cc1cn([C@H]2C[C@H](OP(=O)(O)OC[C@H]3O[C@@H](n4cnc5c(=S)[nH]c(N)nc54)C[C@@H]3OP(=O)(O)OC[C@H]3O[C@@H](n4cnc5c(=S)[nH]c(N)nc54)C[C@@H]3OP(=O)(O)OC[C@H]3O[C@@H](n4cnc5c(=S)[nH]c(N)nc54)C[C@@H]3OP(=O)(O)OC[C@H]3O[C@@H](n4cc(C)c(=S)[nH]c4=O)C[C@@H]3OP(=O)(O)OC[C@H]3O[C@@H](n4cnc5c(=S)[nH]c(N)nc54)C[C@@H]3OP(=O)(O)OC[C@H]3O[C@@H](n4cnc5c(=S)[nH]c(N)nc54)C[C@@H]3OP(=O)(O)OC[C@H]3O[C@@H](n4cnc5c(=S)[nH]c(N)nc54)C[C@@H]3OP(=O)(O)OC[C@H]3O[C@@H](n4cc(C)c(=S)[nH]c4=O)C[C@@H]3OP(=O)(O)OC[C@H]3O[C@@H](n4cnc5c(=S)[nH]c(N)nc54)C[C@@H]3OP(=O)(O)OC[C@H]3O[C@@H](n4cnc5c(=O)[nH]c(N)nc54)[C@H](O)[C@@H]3O)[C@@H](CO)O2)c(=O)[nH]c1=S |
| 5.14 |  |  |  |  |  |  |  |  |  |  |  | Cc1cn([C@H]2C[C@H](OP(=O)(O)OC[C@H]3O[C@@H](n4cnc5c(=S)[nH]c(N)nc54)C[C@@H]3OP(=O)(O)OC[C@H]3O[C@@H](n4cnc5c(=S)[nH]c(N)nc54)C[C@@H]3OP(=O)(O)OC[C@H]3O[C@@H](n4cnc5c(=S)[nH]c(N)nc54)C[C@@H]3OP(=O)(O)OC[C@H]3O[C@@H](n4cc(C)c(=O)[nH]c4=O)C[C@@H]3OP(=O)(O)OC[C@H]3O[C@@H](n4cnc5c(=S)[nH]c(N)nc54)C[C@@H]3OP(=O)(O)OC[C@H]3O[C@@H](n4cnc5c(=S)[nH]c(N)nc54)C[C@@H]3OP(=O)(O)OC[C@H]3O[C@@H](n4cnc5c(=S)[nH]c(N)nc54)C[C@@H]3OP(=O)(O)OC[C@H]3O[C@@H](n4cc(C)c(=O)[nH]c4=O)C[C@@H]3OP(=O)(O)OC[C@H]3O[C@@H](n4cnc5c(=S)[nH]c(N)nc54)C[C@@H]3OP(=O)(O)OC[C@H]3O[C@@H](n4cnc5c(=O)[nH]c(N)nc54)[C@H](O)[C@@H]3O)[C@@H](CO)O2)c(=O)[nH]c1=O |
|  | Active | < 4.00 | Active | inactive | 6.40 | inactive | inactive | 6.70 | inactive | inactive | Active | Cc1cn([C@H]2C[C@H](OP(=O)(O)OC[C@H]3O[C@@H](n4cnc5c(=O)[nH]c(N)nc54)[C@H](O)[C@@H]3O)[C@@H](COP(=O)(O)O[C@H]3C[C@H](n4cnc5c(=S)[nH]c(N)nc54)O[C@@H]3COP(=O)(O)O[C@H]3C[C@H](n4cnc5c(=S)[nH]c(N)nc54)O[C@@H]3COP(=O)(O)O[C@H]3C[C@H](n4cc(C)c(=S)[nH]c4=O)O[C@@H]3COP(=O)(O)O[C@H]3C[C@H](n4cnc5c(=S)[nH]c(N)nc54)O[C@@H]3COP(=O)(O)O[C@H]3C[C@H](n4cnc5c(=S)[nH]c(N)nc54)O[C@@H]3COP(=O)(O)O[C@H]3C[C@H](n4cc(C)c(=S)[nH]c4=O)O[C@@H]3COP(=O)(O)O[C@H]3C[C@H](n4cnc5c(=S)[nH]c(N)nc54)O[C@@H]3COP(=O)(O)O[C@H]3C[C@H](n4cnc5c(=S)[nH]c(N)nc54)O[C@@H]3COP(=O)(O)O[C@H]3C[C@H](n4cc(C)c(=S)[nH]c4=O)O[C@@H]3COP(=O)(O)O[C@H]3C[C@H](n4cnc5c(=S)[nH]c(N)nc54)O[C@@H]3COP(=O)(O)O[C@H]3C[C@H](n4cnc5c(=S)[nH]c(N)nc54)O[C@@H]3CO)O2)c(=O)[nH]c1=O |
